What was measured:
[1] = Area under the curve during systemic administration; format: ADME; set-up: concentration or dose not given beside the values; details: other: systemic administration
[2] = biological target: Protein farnesyltransferase (Bos taurus, UniProt P29702+P49355); test: In vitro inhibition of farnesyltransferase purified from bovine brain using scintillation proximity assay
[3] = Portal vein area under the curve after intraduodenal administration; set-up: concentration or dose not given beside the values
[4] = Biological half-life in the rat; format: ADME, organism-based; details: in vivo
Outline: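 Half-life determined after intravenous dosing in rats.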

NIH3T3 = test: In Vitro inhibition of Ha-Ras procession by using subconfluent NIH3T3 ras-transformed cells; format: functional; details: Mus musculus, read-out: ED50 (the source's name)

AUC [1]	IC50 [2]	AUC [3]	half-life [4]	SMILES	EC50 (NIH3T3)
500 ng·h/mL	0.1 nM	3000 ng·h/mL	49.8 min	CSCC[C@H](NC(=O)c1ccc(CN(Cc2ccccc2)c2cccnc2)cc1-c1ccccc1C)C(=O)O	13 nM
–	39 nM	–	–	CSCC[C@H](NC(=O)c1ccc(CN(C(=O)Cc2ccccc2)c2cccnc2)cc1-c1ccccc1C)C(=O)O	> 1000 nM
–	2 nM	–	–	CCCCCc1cc(C(=O)N[C@@H](CCSC)C(=O)O)c(-c2ccccc2C)cc1COc1cccnc1	1000 nM
1600 ng·h/mL	0.4 nM	3200 ng·h/mL	< 24 min	CSCC[C@H](NC(=O)c1ccc(CN(Cc2ccccc2)Cc2cncs2)cc1-c1ccccc1C)C(=O)O	300 nM
–	1 nM	–	–	CSCC[C@H](NC(=O)c1cc(Cc2ccccc2)c(COc2cccnc2)cc1-c1ccccc1C)C(=O)O	> 1000 nM
–	510 nM	–	–	CSCC[C@H](NC(=O)c1cc(-c2cccs2)c(COc2cccnc2)cc1-c1ccccc1C)C(=O)O	–
–	11 nM	–	–	CCc1cc(C(=O)N[C@@H](CCSC)C(=O)O)c(-c2ccccc2C)cc1COc1cccnc1	< 10000 nM
300 ng·h/mL	0.2 nM	2400 ng·h/mL	67.8 min	CSCC[C@H](NC(=O)c1ccc(CN(Cc2cc(F)cc(F)c2)Cc2cncs2)cc1-c1ccccc1C)C(=O)O	500 nM
–	16 nM	–	–	CSCC[C@H](NC(=O)c1ccc(CN(Cc2ccccc2)Cc2cscn2)cc1-c1ccccc1C)C(=O)O	> 1000 nM
–	370 nM	–	–	CSCC[C@H](NC(=O)c1cc(-c2ccc(C)cc2)c(COc2cccnc2)cc1-c1ccccc1C)C(=O)O	–
900 ng·h/mL	0.8 nM	1800 ng·h/mL	< 24 min	CSCC[C@H](NC(=O)c1ccc(CN(Cc2ccccc2)c2cnccn2)cc1-c1ccccc1C)C(=O)O	50 nM
100 ng·h/mL	0.1 nM	1000 ng·h/mL	< 24 min	CSCC[C@H](NC(=O)c1ccc(CN(CC2CCCCC2)c2cccnc2)cc1-c1ccccc1C)C(=O)O	10 nM
20 ng·h/mL	0.4 nM	10400 ng·h/mL	30 min	CSCC[C@H](NC(=O)c1ccc(CN(Cc2ccccc2)c2cncnc2)cc1-c1ccccc1C)C(=O)O	90 nM
–	0.4 nM	–	–	CSCC[C@H](NC(=O)c1ccc(CNc2cccnc2)cc1-c1ccccc1C)C(=O)O	3000 nM
–	95 nM	–	–	CSCC[C@H](NC(=O)c1cc(-c2cc(Cl)cc(Cl)c2)c(COc2cccnc2)cc1-c1ccccc1C)C(=O)O	–
–	–	–	–	CSCC[C@H](NC(=O)c1ccc(COc2cccnc2)cc1-c1ccccc1C)C(=O)O	400 nM
140 ng·h/mL	1.4 nM	3560 ng·h/mL	60 min	CSCC[C@H](NC(=O)c1ccc(CN(Cc2cc(F)cc(F)c2)c2cccnc2)cc1-c1ccccc1C)C(=O)O	50 nM
–	0.5 nM	–	–	CSCC[C@H](NC(=O)c1cc(CCc2ccccc2)c(COc2cccnc2)cc1-c1ccccc1C)C(=O)O	1000 nM
–	53 nM	–	–	CSCC[C@H](NC(=O)c1ccc(CN(C(=O)c2ccccc2)c2cccnc2)cc1-c1ccccc1C)C(=O)O	> 1000 nM
600 ng·h/mL	1.4 nM	1900 ng·h/mL	48 min	CSCC[C@H](NC(=O)c1ccc(CN(Cc2ccccc2)c2ccccc2)cc1-c1ccccc1C)C(=O)O	400 nM
–	29 nM	–	–	CSCC[C@H](NC(=O)c1cc(CC(C)C)c(COc2cccnc2)cc1-c1ccccc1C)C(=O)O	> 10000 nM
400 ng·h/mL	0.1 nM	2400 ng·h/mL	< 24 min	CSCC[C@H](NC(=O)c1ccc(CN(Cc2ccccc2)c2cncc(F)c2)cc1-c1ccccc1C)C(=O)O	30 nM
–	12 nM	–	–	CSCC[C@H](NC(=O)c1cc(CC2CCCCC2)c(COc2cccnc2)cc1-c1ccccc1C)C(=O)O	1000 nM
–	7 nM	–	–	CSCC[C@H](NC(=O)c1ccc(CN(Cc2ccccc2)Cc2nccs2)cc1-c1ccccc1C)C(=O)O	> 1000 nM
–	7 nM	–	–	CSCC[C@H](NC(=O)c1ccc(CN(c2cccnc2)S(=O)(=O)c2ccccc2)cc1-c1ccccc1C)C(=O)O	–
10800 ng·h/mL	0.4 nM	14300 ng·h/mL	114 min	CSCC[C@H](NC(=O)c1ccc(CN(Cc2cc(F)cc(F)c2)c2ccccc2)cc1-c1ccccc1C)C(=O)O	1000 nM
–	11 nM	–	–	CCCCc1cc(C(=O)N[C@@H](CCSC)C(=O)O)c(-c2ccccc2C)cc1COc1cccnc1	–

— ChEMBL document CHEMBL1132658, “Second-generation peptidomimetic inhibitors of protein farnesyltransferase demonstrating improved cellular potency and significant in vivo efficacy” (J Med Chem, 1999)
